In the library only some 2.9% were active in any assay of this set; here they are far more common.
TRPC6 activator: activators of mouse TRPC6 channel; HEK293-TRPC6 membrane potential dye fluorescence; hits give high values; B-score at 10 µM; 310,000 compounds, 0.13% hits; AID 2550;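 active = B-score of the integrated fluorescence ratio above library mean plus 3 SD, and starting fluorescence ratio within library mean plus 5 SD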;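 also: higher score means more depolarization so channel activation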
TRPC4 act: activators of mouse TRPC4 channel | Q9QUQ5 | HEK293 TRPC4beta/mu-opioid, Fluo4 calcium fluorescence; hits give high values | B-score at 10 µM | 310,000 compounds, 0.49% hits | AID 2237;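 active = B-score above 5 SD of library B-scores, and initial fluorescence ratio not above library mean plus 5 SD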;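 also: positive B-score marks a calcium rise read as TRPC4 activation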
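System – HEK293 cells stably co-expressing mouse TRPC4beta and mu-opioid receptor · Signal – Fluo4 calcium-sensitive dye fluorescence, kinetic, 1 Hz baseline · Benchmarks – buffer (low) and maximal DAMGO (high) · Read-out – B score of integrated fluorescence ratio per well · Incubation – dye loading 45 min room temperature, 110 s kinetic read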
TRPC4 potent: allosterically enhances the mouse TRPC4 cation channel; Q9QUQ5; HEK293 TRPC4beta/mu-opioid, DAMGO EC20, Fluo-4 Ca2+ flux; hits give high values; B-score at 10 µM; 310,000 compounds, 0.42% hits; AID 2227;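 active = B-score of calcium response area above 5 SD of library B-scores, with initial fluorescence ratio within 5 SD of library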;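 also: B-score of integrated fluorescence ratio over time as area under calcium response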
TRPC6 inh: inhibitors of mouse TRPC6 channel; Q61143; HEK293-TRPC6, membrane potential dye, ACh-evoked depolarization; hits give low values; B-score at 10 µM; 310,000 compounds, 1.1% hits;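 active = B-score under library mean minus 3 SD, initial fluorescence not abnormally high, positive integrated signal ratio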;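 also: B-score derived from integrated fluorescence ratio over the kinetic read; more negative B-score means stronger inhibition of depolarization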
TRPC4 inh: blocks the mouse TRPC4 cation channel; B-score at 10 µM; AID 2247; Q9QUQ5; HEK293 TRPC4beta/mu-opioid, DAMGO-evoked Fluo4 calcium flux; hits give low values; 300,000 compounds, 0.39% hits;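 active = B-score over 3 SD under the library average, no early fluorescence shift, positive overall ratio signal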
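Material: HEK293 cells with stable TRPC4beta plus mu-opioid receptor expression; probe or stimulus: DAMGO in two steps, submaximal then maximal; technique: Fluo4 calcium fluorescence by kinetic imaging, 5 s 1 Hz baseline; measure: integrated fluorescence ratio relative to baseline, converted to per-well B score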
Kir21 inh: Kir2.1 (mouse) channel inhibition; 310,000 compounds, 0.85% hits; HEK293-Kir2.1, FluxOR thallium flux fluorescence; hits give low values; P35561; B-score at 10 µM; AID 1672;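 active = fluorescence ratio B-score at or below minus 3 SD of library scores, with starting-brightness B-score within 2 SD, cut at about -4.2 in these data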;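 also: channel flux triggered by added potassium and thallium sulfate stimulus; B-score of peak minus minimum fluorescence over baseline after thallium stimulus; more negative B-score means stronger Kir2.1 block with less thallium influx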
Target sequence (P35561 whole entry, looked up): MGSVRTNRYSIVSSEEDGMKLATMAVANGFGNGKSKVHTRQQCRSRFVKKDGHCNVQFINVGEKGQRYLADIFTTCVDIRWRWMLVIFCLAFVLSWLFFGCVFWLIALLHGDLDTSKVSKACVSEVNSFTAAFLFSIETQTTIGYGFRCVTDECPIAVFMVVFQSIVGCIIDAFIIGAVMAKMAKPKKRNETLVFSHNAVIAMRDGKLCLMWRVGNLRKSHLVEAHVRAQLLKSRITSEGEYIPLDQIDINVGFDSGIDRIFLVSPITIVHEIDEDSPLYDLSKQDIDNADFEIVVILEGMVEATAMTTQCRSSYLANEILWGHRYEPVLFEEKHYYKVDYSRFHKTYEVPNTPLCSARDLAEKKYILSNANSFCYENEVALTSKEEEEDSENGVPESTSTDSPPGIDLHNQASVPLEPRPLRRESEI
HEK293 TRPC6 ctr: checks TRPC6 modulator effects in parental HEK293 cells | 2,400 compounds, 51% hits | membrane potential dye fluorescence | shares compounds with TRPC6 inh | membrane potential signal change, % at 10 µM;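 active = membrane potential signal moves up or down beyond 5 SD from buffer-only wells, on both duplicate plates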
HEK293 MPD ctr 2: second check of TRPC6 modulator effects in parental HEK293 cells | inhibition, % at 10 µM | AID 488926 | membrane potential dye fluorescence; after compound, maximal acetylcholine stimulation | 2,400 compounds, 14% hits | shares compounds with TRPC6 inh;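 active = membrane potential signal drops by more than 5 SD from the mean control signal, in both duplicate plates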;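 also: plate controls were acetylcholine ECmax control wells for no effect and buffer only wells for full effect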
TRPC4/MOR mod: mouse TRPC4 off-target activity of TRPC6 modulators; shares compounds with TRPC6 inh; HEK293 TRPC4/mu-opioid, membrane potential fluorescence; percent change from control (negative = decrease, positive = increase), % at 10 µM; 2,400 compounds, 69% hits;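 active = membrane potential signal moved up or down beyond 5 SD of buffer control wells, in both duplicate plates, actives on both sides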;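 also: plate controls were assay buffer wells for no effect and DAMGO maximal-effect wells for full effect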
TRPC4 ctr inh 2: second check of whether TRPC6 modulators also affect mouse TRPC4 | shares compounds with TRPC6 inh | HEK293 TRPC4/mu-opioid, membrane potential dye fluorescence; stimulated with maximal-effect DAMGO | inhibition, % at 10 µM | 2,400 compounds, 55% hits;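 active = drop in membrane potential signal beyond 5 SD of the control wells in both duplicate plates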;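 also: TRPC4 counter screen for TRPC6 hits run under conditions tuned for TRPC6 not TRPC4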
TRPC6 inh conf: mouse TRPC6 inhibitor confirmation; inhibition, % at 10 µM; HEK293-TRPC6, membrane potential dye, ACh-evoked depolarization; shares compounds with TRPC6 inh; 3,300 compounds, 43% hits; AID 488960;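 active = fluorescence ratio falls more than 5 SD below the full-stimulation control mean, in both duplicate runs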;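 also: integrated fluorescence ratio of peak minus minimum over baseline after agonist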
TRPC6 act confirm: mouse TRPC6 activator confirmation; shares compounds with TRPC6 inh; HEK293-TRPC6 membrane potential dye fluorescence, FDSS; activation, % at 10 µM; 2,800 compounds, 11% hits; AID 488961;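 active = ratio signal rise beyond 5 SD above unstimulated control wells' mean, seen in both duplicate runs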;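 also: plate controls were buffer EC0 wells for no effect and acetylcholine ECmax response for full effect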
Active calls of the source: *.

What do the screens show for `CC1CN(C2=Nc3cccc4cccc2c34)CC(C)O1` (stereo not drawn)?
TRPC6 activator: inactive; TRPC4 act: inactive; TRPC4 potent: inactive; TRPC6 inh: -7.3*; TRPC4 inh: inactive; Kir21 inh: 0.74; HEK293 TRPC6 ctr: -152%*; HEK293 MPD ctr 2: inactive; TRPC4/MOR mod: -72%*; TRPC4 ctr inh 2: 46%*; TRPC6 inh conf: 58%*; TRPC6 act confirm: inactive

What do the screens show for `CCOC(=O)/C(C(=Nc1ccccc1)Nc1ccccc1)=C(\C)O`?
TRPC6 activator: inactive; TRPC4 act: inactive; TRPC4 potent: inactive; TRPC6 inh: inactive; TRPC4 inh: inactive; Kir21 inh: -0.68

What do the screens show for `CCN(CC)C(=O)c1sc2nc(-c3ccncc3)[nH]c(=O)c2c1C`?
TRPC6 activator: inactive; TRPC4 act: inactive; TRPC4 potent: inactive; TRPC6 inh: inactive; TRPC4 inh: inactive; Kir21 inh: -1.8

How did OC(CC#CCN1CCCC1)(c1ccccc1)c1ccccc1 do in these assays?
TRPC6 activator: inactive; TRPC4 act: inactive; TRPC4 potent: inactive; TRPC6 inh: -5.3*; TRPC4 inh: inactive; Kir21 inh: -0.85; HEK293 TRPC6 ctr: 114%*; HEK293 MPD ctr 2: 63%*; TRPC4/MOR mod: 15%*; TRPC4 ctr inh 2: inactive; TRPC6 inh conf: 65%*

How did O=C(COc1ccccc1)NC1CCCCCCC1 do in these assays?
TRPC6 activator: inactive; TRPC4 act: inactive; TRPC4 potent: 39*; TRPC6 inh: -6*; TRPC4 inh: inactive; Kir21 inh: -1.6; HEK293 TRPC6 ctr: 102%*; HEK293 MPD ctr 2: inactive; TRPC4/MOR mod: 77%*; TRPC4 ctr inh 2: inactive; TRPC6 inh conf: inactive

Results for COc1cc(NC(=O)CSc2c3c(nc4ccccc24)CCC3)cc(OC)c1OC ?
TRPC6 activator: inactive; TRPC4 act: inactive; TRPC4 potent: inactive; TRPC6 inh: inactive; TRPC4 inh: inactive; Kir21 inh: -0.92

What do the screens show for `CCn1c(CCNC(=O)c2ccc(C)cc2)nnc1SCc1ccc(Cl)c(Cl)c1`?
TRPC6 activator: inactive; TRPC4 act: inactive; TRPC4 potent: inactive; TRPC6 inh: inactive; TRPC4 inh: inactive; Kir21 inh: -3.5
